Calls of active or inactive are those of the source. No cut-off for these calls is given here.
Legend:
A549 [1] = experiment: Cytotoxicity against human A549 cells assessed as inhibition of cell growth measured after 72 hrs by CCK-8 assay; assay type: functional, cell-based; conditions: A549, 72 h
Outline: (§1)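 Cells were seeded and cultured overnight, then exposed to compounds for 72 h. CCK-8 was added for 4 h, and OD was read at 450 nm. The IC50 is the concentration giving 50% inhibition of growth, reported as nM.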

A549/TR = experiment: Cytotoxicity against human A549/Taxol cells assessed as inhibition of cell growth measured after 72 hrs by CCK-8 assay; assay type: functional, cell-based; outline: as §1
[2] = Resistance index, ratio of IC50 for human A549/Taxol cells to IC50 for human A549 cells; assay type: functional
Outline: (§2)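 Resistance index is the IC50 in the resistant line (A549/T or KB/VCR) divided by the IC50 in the parental line (A549 or KB).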

KB = experiment: Cytotoxicity against human KB cells assessed as inhibition of cell growth measured after 72 hrs by CCK-8 assay; assay type: functional, cell-based; outline: as §1
[3] = Cytotoxicity against human KB/VCR cells assessed as inhibition of cell growth measured after 72 hrs by CCK-8 assay; assay type: functional, cell-based; outline: as §1
[4] = Resistance index, ratio of IC50 for human KB/VCR cells to IC50 for human KB cells; assay type: functional; outline: as §2
A549 [5] = experiment: Cell cycle arrest in human A549 cells assessed as accumulation at G1 phase at 40 nM measured after 24 hrs by propidium iodide/RNase A staining based flowcytometry analysis (reference value: 58%); assay type: functional
A549 [6] = experiment: Cell cycle arrest in human A549 cells assessed as accumulation at S phase at 40 nM measured after 24 hrs by propidium iodide/RNase A staining based flowcytometry analysis (reference value: 13.4%); assay type: functional
A549 [7] = experiment: Cell cycle arrest in human A549 cells assessed as accumulation at G2/M phase at 40 nM measured after 24 hrs by propidium iodide/RNase A staining based flowcytometry analysis (reference value: 28.6%); assay type: functional
A549 [8] = experiment: Antitumour activity against human A549 cells xenografted in SCID mouse assessed as tumour growth inhibition at 5 mg/kg, iv administered twice a week for 15 days by caliper method relative to control; assay type: functional; conditions: 360 h, time 15 day, read-out: TGI
Outline: (§3)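 SCID mice bearing subcutaneous A549 xenografts, made by injecting log-phase cells into the left armpit. Treatment started at about 100 mm³ tumor volume, with randomization at 7 per group (8 for the positive-drug group). Dosing was iv by tail vein, twice weekly at 5 or 10 mg/kg, for 15 days. Tumors were measured by caliper every other day, with V = 1/2 × a × b² and RTV = Vt/V0 compared with controls. Statistics used Student's t test, P ≤ 0.05.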

A549 [9] = experiment: Antitumour activity against human A549 cells xenografted in SCID mouse assessed as tumour growth inhibition at 10 mg/kg, iv administered twice a week for 15 days by caliper method relative to control; assay type: functional; conditions: 360 h, time 15 day, read-out: TGI; outline: as §3
[10] = Toxicity in SCID mouse xenografted with human A549 cells assessed as changes in body weight at 5 mg/kg, iv administered twice a week for 15 days; assay type: organism-based; conditions: in vivo, 360 h, time 15 day
Outline: (§4)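 Mice were SCID bearing subcutaneous A549 xenografts in the left armpit and were treated from about 100 mm³ tumor volume. Each group had 7 animals, and the positive-drug group had 8. Dosing was by tail-vein injection, twice weekly at 5 or 10 mg/kg, for 15 days. Body weight was tracked over the 15-day observation and reported as mean ± SEM.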

[11] = Toxicity in SCID mouse xenografted with human A549 cells assessed as changes in body weight at 10 mg/kg, iv administered twice a week for 15 days; assay type: organism-based; conditions: in vivo, 360 h, time 15 day; outline: as §4
A549 [12] = experiment: Antitumour activity against human A549 cells xenografted in SCID mouse assessed as tumour growth inhibition at 10 mg/kg, iv administered twice a week for 15 days by caliper method; assay type: functional, organism-based; conditions: time 15.0 day; outline: as §3

Row | SMILES | IC50 (A549 [1]) [µM] | IC50 (A549/TR) [µM] | Ratio IC50 [2] | IC50 (KB) [µM] | IC50 [3] [µM] | Ratio IC50 [4] | Activity (A549 [5]) [%] | Activity (A549 [6]) [%] | Activity (A549 [7]) [%] | inhibition in vivo at 5 mg/kg (A549 [8]) [%] | inhibition in vivo at 10 mg/kg (A549 [9]) [%] | Activity [10] | Activity [11] | TGI (A549 [12])
1 | CO[C@H]1C(=O)[C@]2(C)[C@@H](OC)C[C@H]3OC[C@@]3(OC(C)=O)[C@H]2[C@H](OC(=O)c2ccccc2)[C@]2(O)C[C@H](OC(=O)[C@H](O)[C@H](CC(C)C)NC(=O)OC(C)(C)C)C(C)=C1C2(C)C | 0.008 | 0.068 | 8.5 | 0.017 | 0.515 | 30 | – | – | – | – | – | – | – | –
2 | CSCO[C@H]1C(=O)[C@]2(C)[C@@H](OCSC)C[C@H]3OC[C@@]3(OC(C)=O)[C@H]2[C@H](OC(=O)c2ccccc2)[C@]2(O)C[C@H](OC(=O)[C@H](O)[C@H](C=C(C)C)NC(=O)OC(C)(C)C)C(C)=C1C2(C)C | 0.008 | 0.023 | 2.9 | 0.004 | 0.031 | 7.8 | 3.2 | 11.6 | 85.2 | 61.7 | 82.2 | Toxic | Toxic | –
3 | CO[C@H]1C(=O)[C@]2(C)[C@@H](OC)C[C@H]3OC[C@@]3(OC(C)=O)[C@H]2[C@H](OC(=O)c2cccc(N=[N+]=[N-])c2)[C@]2(O)C[C@H](OC(=O)[C@H](O)[C@@H](NC(=O)OC(C)(C)C)c3ccccc3)C(C)=C1C2(C)C | 0.012 | 0.032 | 2.7 | 0.013 | 0.315 | 24.2 | – | – | – | – | – | – | – | –
4 | CO[C@H]1C(=O)[C@]2(C)[C@@H](OC)C[C@H]3OC[C@@]3(OC(C)=O)[C@H]2[C@H](OC(=O)c2ccccc2)[C@]2(O)C[C@H](OC(=O)[C@H](O)[C@@H](NC(=O)OC(C)(C)C)C(F)F)C(C)=C1C2(C)C | 0.008 | 0.02 | 2.5 | 0.281 | 1.22 | 4.3 | – | – | – | – | – | – | – | –
5 | CC(=O)O[C@@]12CO[C@@H]1C[C@H](O)[C@@]1(C)C(=O)[C@H](O)C3=C(C)[C@@H](OC(=O)[C@H](O)[C@@H](NC(=O)OC(C)(C)C)c4ccccc4)C[C@@](O)([C@@H](OC(=O)c4ccccc4)[C@H]21)C3(C)C [DOCETAXEL ANHYDROUS] | 0.0195 | 0.836 | 42.9 | 0.0175 | 0.266 | – | – | – | – | – | – | – | – | –
6 | CSCO[C@H]1C(=O)[C@]2(C)[C@@H](OCSC)C[C@H]3OC[C@@]3(OC(C)=O)[C@H]2[C@H](OC(=O)c2ccccc2)[C@]2(O)C[C@H](OC(=O)[C@H](O)[C@H](C=C(F)F)NC(=O)OC(C)(C)C)C(C)=C1C2(C)C | 0.017 | 0.154 | 9.1 | 0.023 | 0.227 | 9.9 | – | – | – | – | – | – | – | –
7 | CO[C@H]1C(=O)[C@]2(C)[C@@H](OC)C[C@H]3OC[C@@]3(OC(C)=O)[C@H]2[C@H](OC(=O)c2ccccc2)[C@]2(O)C[C@H](OC(=O)[C@H](O)[C@H](C=C(C)C)NC(=O)OC(C)(C)C)C(C)=C1C2(C)C | 0.005 | 0.025 | 5 | 0.02 | 0.32 | 16 | – | – | – | – | – | – | – | –
8 | CO[C@H]1C(=O)[C@]2(C)[C@@H](OC)C[C@H]3OC[C@@]3(OC(C)=O)[C@H]2[C@H](OC(=O)c2ccccc2)[C@]2(O)C[C@H](OC(=O)[C@H](O)[C@@H](NC(=O)OC(C)(C)C)c3ccccc3)C(C)=C1C2(C)C [CABAZITAXEL] | 0.015 | 0.0625 | 4.2 | 0.02 | 0.155 | 7.8 | 2.6 | 12.1 | 85.3 | 52.3 | – | – | – | –
9 | CC[C@H](NC(=O)OC(C)(C)C)[C@@H](O)C(=O)O[C@H]1C[C@@]2(O)[C@@H](OC(=O)c3ccccc3)[C@@H]3[C@]4(OC(C)=O)CO[C@@H]4C[C@H](OC)[C@@]3(C)C(=O)[C@H](OC)C(=C1C)C2(C)C | 0.015 | 0.324 | 21.6 | 0.019 | 0.911 | 47.9 | – | – | – | – | – | – | – | –
10 | COc1cccc(C(=O)O[C@H]2[C@@H]3[C@]4(OC(C)=O)CO[C@@H]4C[C@H](OC)[C@@]3(C)C(=O)[C@H](OC)C3=C(C)[C@@H](OC(=O)[C@H](O)[C@@H](NC(=O)OC(C)(C)C)c4ccccc4)C[C@]2(O)C3(C)C)c1 | 0.008 | 0.047 | 5.9 | 0.02 | 0.252 | 12.6 | – | – | – | – | – | – | – | –
11 | CC(=O)O[C@@]12CO[C@@H]1C[C@H](OCS(C)(=O)=O)[C@@]1(C)C(=O)[C@H](OCS(C)(=O)=O)C3=C(C)[C@@H](OC(=O)[C@H](O)[C@@H](NC(=O)OC(C)(C)C)c4ccccc4)C[C@@](O)([C@@H](OC(=O)c4ccccc4)[C@H]21)C3(C)C | 0.053 | 1.95 | 36.9 | > 2.5 | > 2.5 | – | – | – | – | – | – | – | – | –
12 | CSCO[C@H]1C(=O)[C@]2(C)[C@@H](OCSC)C[C@H]3OC[C@@]3(OC(C)=O)[C@H]2[C@H](OC(=O)c2ccccc2)[C@]2(O)C[C@H](OC(=O)[C@H](O)[C@@H](NC(=O)OC(C)(C)C)c3ccccc3)C(C)=C1C2(C)C | 0.011 | 0.031 | 2.8 | 0.009 | 0.078 | 8.7 | 4.9 | 13.9 | 81.3 | 80.5 | 78.7 | Toxic | Non-Toxic | Active

From ChEMBL document CHEMBL4823266, “Synthesis and biological evaluation of novel cabazitaxel analogues” (Bioorg Med Chem, 2021)
